Assay results pooled from the literature.
Lines come from different studies, so protocols differ. In brackets after ≈: the same amount, converted by molar mass.

N#C[Se]Cc1cc(=O)oc2cc(O)ccc12  GI50 (HeLa; cell growth or viability, SRB): 20 µM
CN[C@H](CC(C)C)C(=O)N[C@H]1C(=O)N[C@@H](CC(N)=O)C(=O)N[C@H]2C(=O)N[C@H]3C(=O)N[C@H](C(=O)N[C@H](C(=O)O)c4cc(O)cc(O)c4-c4cc3ccc4O)[C@H](O)c3ccc(c(Cl)c3)Oc3cc2cc(c3O[C@@H]2O[C@H](CO)[C@@H](O)[C@H](O)[C@H]2O[C@H]2C[C@](C)(N)[C@H](O)[C@H](C)O2)Oc2ccc(cc2Cl)[C@H]1O  MIC (Enterococcus faecalis; microbial growth; VRE; drug-resistant strain): 64 µg/mL (≈ 44.2 µM)
N#C[Se]CCCCOc1ccc2c(-c3ccccc3)cc(=O)oc2c1  GI50 (HeLa; cell growth or viability, SRB): 23 µM
C#Cc1ccc(O)c(C=NNC(=O)c2ccc(COC)cc2)c1  MIC80 (Aspergillus fumigatus; microbial growth; 48 h, pH 6.5): 1 µg/mL (≈ 3.24 µM)
Cc1ccc(C=NNC(=S)N[N+](=O)[O-])cc1  IC50 (Leishmania major; parasite growth, MTT; 72 h, promastigote): 346 µM
C#Cc1cccc(C=NNC(=O)c2ccc(Br)cc2)c1O  MIC80 (Aspergillus fumigatus; microbial growth; 48 h, pH 6.5): 4 µg/mL (≈ 11.7 µM)
O=[N+]([O-])NC(=S)NN=Cc1ccc(F)cc1  IC50 (Leishmania major; parasite growth; J774.A1; 72 h, intracellular, amastigote): 76.4 µM
O=c1[nH]c(=O)n([C@@H]2O[C@H](COCc3ccccc3)[C@@H](OCc3ccccc3)[C@H](OCc3ccccc3)[C@H]2I)cc1F  IC50 (Japanese encephalitis virus; viral replication, inhibitor, ELISA; Vero): 4.98 µM
N.N.[Cl][Pt][Cl]  inhibition (SU-DHL-6; cell growth or viability, ATP luminescence; 10 µM, 72 h): 100%
C#Cc1ccc(O)c(C=NNC(=O)c2ccc(Br)cc2Br)c1  MIC80 (Aspergillus fumigatus; microbial growth; 48 h, pH 6.5): 2 µg/mL (≈ 4.74 µM)
O=[N+]([O-])NC(=S)NN=Cc1ccc(Br)cc1  IC50 (Leishmania major; parasite growth, MTT; 72 h, promastigote): 433 µM
C#Cc1cccc(O)c1C=NNC(=O)c1ccc(COC)cc1  MIC80 (Aspergillus fumigatus; microbial growth; 48 h, pH 6.5): > 16 µg/mL
CC[C@H](C)[C@H](NC(=O)[C@@H]1CCCN1C(=O)[C@H](CCC(=O)O)NC(=O)[C@H](CC(C)C)NC(=O)[C@@H](N)C(C)C)C(=O)N[C@@H](CC(C)C)C(=O)N[C@@H](Cc1c[nH]cn1)C(=O)N[C@@H](CO)C(=O)N[C@H](C(=O)O)[C@@H](C)OP(=O)(O)O  IC50 (HeLa; cell growth or viability, MTT; 72 h): 0.82 µM
Nc1ccn([C@@H]2O[C@H](COCc3ccccc3)[C@@H](OCc3ccccc3)[C@H](OCc3ccccc3)[C@H]2I)c(=O)n1  IC50 (Japanese encephalitis virus; viral replication, inhibitor, ELISA; Vero): > 20 µM
C[S+]([O-])CCCCN=C=S (stereo not drawn)  IC50 (HDFa; cell growth or viability, MTT; 24 h): 49.8 µM
